Assay results from ChEMBL document CHEMBL1146459, “Production of biologically active taxoids by a callus culture of Taxus cuspidata” (2004).

What was measured:
[1] = tested on: HT-29; assay: Growth inhibition of human HT-29 cells after 48 hrs by SRB assay; type: functional; conditions: HT-29, 48 h
[2] = tested on: HCT-116; assay: Growth inhibition of human HCT116 cells after 48 hrs by SRB assay; type: functional; conditions: HCT-116, 48 h
[3] = Reversal of multidrug resistance in human 2780AD cells assessed as [3H]vincristine accumulation at 0.1 ug/mL after 2 hrs relative to control; type: functional, A2780 ADR
Summary of the method: (§1)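 Multidrug-resistant human ovarian cancer 2780AD cells were exposed to taxoids at 0.1, 1 or 10 µg/mL. Radiolabelled vincristine accumulated in the cells was measured as dpm/well, using means of triplicate determinations. Results are expressed as % of vincristine accumulated relative to the control experiment. They were also scored on a seven-level index according to the range of relative accumulation.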

[4] = tested on: A549; assay: Growth inhibition of human A549 cells after 48 hrs by SRB assay; type: functional; conditions: A549, 48 h
[5] = tested on: NCI-H226; assay: Growth inhibition of human NCI-H226 cells after 48 hrs by SRB assay; type: functional; conditions: NCI-H226, 48 h
[6] = tested on: OVCAR-8; assay: Growth inhibition of human OVCAR8 cells after 48 hrs by SRB assay; type: functional; conditions: OVCAR-8, 48 h
[7] = tested on: NCI-H460; assay: Growth inhibition of human NCI-H460 cells after 48 hrs by SRB assay; type: functional; conditions: NCI-H460, 48 h
[8] = Reversal of multidrug resistance in human 2780AD cells assessed as [3H]vincristine accumulation at 10 ug/mL after 2 hrs relative to control; type: functional, A2780 ADR; summary of the method: as §1
[9] = tested on: OVCAR-3; assay: Growth inhibition of human OVCAR-3 cells after 48 hrs by SRB assay; type: functional; conditions: OVCAR-3, 48 h
[10] = tested on: DMS-114; assay: Growth inhibition of human DMS114 cells after 48 hrs by SRB assay; type: functional; conditions: DMS-114, 48 h
[11] = Growth inhibition of human MKN1 cells after 48 hrs by SRB assay; type: functional; conditions: MKN-1, 48 h
[12] = Reversal of multidrug resistance in human 2780AD cells assessed as [3H]vincristine accumulation at 10 ug/mL after 2 hrs relative to verapamil; type: functional, A2780 ADR
[13] = tested on: HCT-15; assay: Growth inhibition of human HCT15 cells after 48 hrs by SRB assay; type: functional; conditions: HCT-15, 48 h
[14] = tested on: HCC 2998; assay: Growth inhibition of human HCC2998 cells after 48 hrs by SRB assay; type: functional; conditions: HCC 2998, 48 h
[15] = tested on: SF-539; assay: Growth inhibition of human SF539 cells after 48 hrs by SRB assay; type: functional; conditions: SF-539, 48 h
[16] = tested on: MKN-28; assay: Growth inhibition of human MKN28 cells after 48 hrs by SRB assay; type: functional; conditions: MKN-28, 48 h
[17] = tested on: MKN-7; assay: Growth inhibition of human MKN7 cells after 48 hrs by SRB assay; type: functional; conditions: MKN-7, 48 h
[18] = Growth inhibition of human RXF631L cells after 48 hrs by SRB assay; type: functional; conditions: RXF 631, 48 h
[19] = tested on: U-251; assay: Growth inhibition of human U251 cells after 48 hrs by SRB assay; type: functional; conditions: U-251, 48 h
[20] = tested on: DU-145; assay: Growth inhibition of human DU145 cells after 48 hrs by SRB assay; type: functional; conditions: DU-145, 48 h
[21] = tested on: MCF7; assay: Growth inhibition of human MCF7 cells after 48 hrs by SRB assay; type: functional; conditions: MCF7, 48 h
[22] = read-out: LC50 (the source's name)
[23] = read-out: pLC50 (the source's name) (converted)

C=C1[C@@H](OC(C)=O)CC[C@@]2(C)C[C@H](OC(C)=O)C3=C(C)C[C@H](OC(=O)C(C)CC)[C@@H]([C@@H](OC(C)=O)[C@H]12)C3(C)C (stereo partly drawn)
GI50 ([1]; read-out: GI50): 28 µM | CC50 [1, 22]: > 100 µM | TGI ([1]; read-out: TGI): > 100 µM | GI50 ([1]; read-out: pGI50 (converted)): 27.5 µM | CC50 ([1]; read-out: pLC50 (converted)): > 100 µM | TGI ([1]; read-out: pTGI (converted)): 100 µM | GI50 ([2]; read-out: GI50): 30 µM | CC50 [2, 22]: > 100 µM | TGI ([2]; read-out: TGI): > 100 µM | GI50 ([2]; read-out: pGI50 (converted)): 30.2 µM | CC50 [2, 23]: 100 µM | TGI ([2]; read-out: pTGI (converted)): 100 µM | Activity [3]: 111% | GI50 ([4]; read-out: GI50): 30 µM | CC50 [4, 22]: > 100 µM | TGI ([4]; read-out: TGI): > 100 µM | GI50 ([4]; read-out: pGI50 (converted)): 30.2 µM | CC50 [4, 23]: 100 µM | TGI ([4]; read-out: pTGI (converted)): 100 µM | GI50 ([5]; read-out: GI50): 32 µM | CC50 [5, 22]: > 100 µM | TGI ([5]; read-out: TGI): > 100 µM | GI50 ([5]; read-out: pGI50 (converted)): 32.4 µM | CC50 [5, 23]: 100 µM | TGI ([5]; read-out: pTGI (converted)): 100 µM | GI50 ([6]; read-out: GI50): 37 µM | CC50 [6, 22]: > 100 µM | TGI ([6]; read-out: TGI): > 100 µM | GI50 ([6]; read-out: pGI50 (converted)): 37.2 µM | TGI ([6]; read-out: pTGI (converted)): 100 µM | GI50 ([7]; read-out: GI50): 36 µM | CC50 [7, 22]: > 100 µM | TGI ([7]; read-out: TGI): > 100 µM | GI50 ([7]; read-out: pGI50 (converted)): 35.5 µM | TGI ([7]; read-out: pTGI (converted)): 100 µM | Activity [8]: 701% | GI50 ([9]; read-out: GI50): 21 µM | CC50 [9, 22]: > 100 µM | TGI ([9]; read-out: TGI): 99 µM | GI50 ([9]; read-out: pGI50 (converted)): 20.4 µM | CC50 ([9]; read-out: pLC50 (converted)): > 100 µM | TGI ([9]; read-out: pTGI (converted)): 100 µM | GI50 ([10]; read-out: GI50): 10 µM | CC50 [10, 22]: > 100 µM | TGI ([10]; read-out: TGI): 57 µM | GI50 ([10]; read-out: pGI50 (converted)): 10 µM | CC50 [10, 23]: 100 µM | TGI ([10]; read-out: pTGI (converted)): 57.5 µM | GI50 ([11]; read-out: GI50): 49 µM | CC50 [11, 22]: > 100 µM | TGI ([11]; read-out: TGI): > 100 µM | GI50 ([11]; read-out: pGI50 (converted)): 49 µM | TGI ([11]; read-out: pTGI (converted)): 100 µM | Activity [12]: 132% | GI50 ([13]; read-out: GI50): 32 µM | CC50 [13, 22]: > 100 µM | TGI ([13]; read-out: TGI): > 100 µM | GI50 ([13]; read-out: pGI50 (converted)): 32.4 µM | CC50 ([13]; read-out: pLC50 (converted)): > 100 µM | TGI ([13]; read-out: pTGI (converted)): 100 µM | GI50 ([14]; read-out: GI50): 27 µM | CC50 [14, 22]: > 100 µM | TGI ([14]; read-out: TGI): > 100 µM | GI50 ([14]; read-out: pGI50 (converted)): 27.5 µM | CC50 [14, 23]: 100 µM | TGI ([14]; read-out: pTGI (converted)): 100 µM | GI50 ([15]; read-out: GI50): 45 µM | CC50 [15, 22]: > 100 µM | TGI ([15]; read-out: TGI): > 100 µM | GI50 ([15]; read-out: pGI50 (converted)): 44.7 µM | CC50 [15, 23]: 100 µM | TGI ([15]; read-out: pTGI (converted)): 100 µM | GI50 ([16]; read-out: GI50): 31 µM | CC50 [16, 22]: > 100 µM | TGI ([16]; read-out: TGI): > 100 µM | GI50 ([16]; read-out: pGI50 (converted)): 30.9 µM | CC50 ([16]; read-out: pLC50 (converted)): > 100 µM | TGI ([16]; read-out: pTGI (converted)): 100 µM | GI50 ([17]; read-out: GI50): 18 µM | CC50 [17, 22]: > 100 µM | TGI ([17]; read-out: TGI): 93 µM | GI50 ([17]; read-out: pGI50 (converted)): 18.2 µM | CC50 [17, 23]: 100 µM | TGI ([17]; read-out: pTGI (converted)): 93.3 µM | GI50 ([18]; read-out: GI50): 25 µM | CC50 [18, 22]: > 100 µM | TGI ([18]; read-out: TGI): > 100 µM | GI50 ([18]; read-out: pGI50 (converted)): 24.5 µM | CC50 [18, 23]: 100 µM | TGI ([18]; read-out: pTGI (converted)): 100 µM | GI50 ([19]; read-out: GI50): 36 µM | CC50 [19, 22]: > 100 µM | TGI ([19]; read-out: TGI): > 100 µM | GI50 ([19]; read-out: pGI50 (converted)): 36.3 µM | CC50 [19, 23]: 100 µM | TGI ([19]; read-out: pTGI (converted)): 100 µM | GI50 ([20]; read-out: GI50): 33 µM | CC50 [20, 22]: > 100 µM | TGI ([20]; read-out: TGI): > 100 µM | GI50 ([20]; read-out: pGI50 (converted)): 32.4 µM | CC50 [20, 23]: 100 µM | TGI ([20]; read-out: pTGI (converted)): 100 µM | GI50 ([21]; read-out: GI50): 24 µM | CC50 [21, 22]: > 100 µM | TGI ([21]; read-out: TGI): 93 µM | GI50 ([21]; read-out: pGI50 (converted)): 24 µM | CC50 ([21]; read-out: pLC50 (converted)): > 100 µM | TGI ([21]; read-out: pTGI (converted)): 93.3 µM
